ChEMBL document CHEMBL1144538, “Synthesis and pharmacological evaluation of some 3-phenyl-2-substituted-3H-quinazolin-4-one as analgesic, anti-inflammatory agents” (2007)

Columns and labels:
Assay type in all cases: functional
[1] = system: Rattus norvegicus; assay: Anti-inflammatory activity against Carrageenan-induced paw oedema rat model at 10 mg/kg after 1 hr
Outline: (§1)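 Rat carrageenan paw oedema; compound dosed orally as suspension in 1% carboxymethyl cellulose, six rats per group. Paw volume by mercury displacement plethysmography immediately before and at the stated time after carrageenan injection. Percent oedema inhibition computed from pre/post paw volumes of treated versus vehicle-control rats; one-way ANOVA versus control.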

[2] = system: Mus musculus; assay: Analgesic activity in Wistar Albino mouse at 20 mg/kg, po after 1 hr by tail-flick technique
Outline: (§2)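 Tail-flick in Wistar albino mice (25–35 g, either sex, randomly selected), compound given orally as suspension in 1% carboxymethyl cellulose; six animals per group. Reaction time read before dosing and after dosing, cut-off 10 s. Percent analgesic activity = (T2 − T1)/(10 − T1) × 100, T1/T2 being pre/post reaction times; mean of n = 6, one-way ANOVA versus control.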

[3] = system: Mus musculus; assay: Analgesic activity in Wistar Albino mouse at 10 mg/kg, po after 1 hr by tail-flick technique; outline: as §2
[4] = system: Mus musculus; assay: Analgesic activity in Wistar Albino mouse at 20 mg/kg, po after 2 hrs by tail-flick technique; outline: as §2
[5] = system: Rattus norvegicus; assay: Anti-inflammatory activity against Carrageenan-induced paw oedema rat model at 20 mg/kg after 3 hrs; outline: as §1
[6] = system: Rattus norvegicus; assay: Anti-inflammatory activity against Carrageenan-induced paw oedema rat model at 10 mg/kg after 30 mins; outline: as §1
[7] = system: Mus musculus; assay: Analgesic activity in Wistar Albino mouse at 20 mg/kg, po after 3 hrs by tail-flick technique; outline: as §2
[8] = system: Rattus norvegicus; assay: Anti-inflammatory activity against Carrageenan-induced paw oedema rat model at 20 mg/kg after 1 hr; outline: as §1
[9] = system: Rattus norvegicus; assay: Anti-inflammatory activity against Carrageenan-induced paw oedema rat model at 10 mg/kg after 3 hrs; outline: as §1
[10] = system: Mus musculus; assay: Analgesic activity in Wistar Albino mouse at 10 mg/kg, po after 2 hrs by tail-flick technique; outline: as §2
[11] = system: Rattus norvegicus; assay: Anti-inflammatory activity against Carrageenan-induced paw oedema rat model at 20 mg/kg after 2 hrs; outline: as §1
[12] = system: Mus musculus; assay: Analgesic activity in Wistar Albino mouse at 10 mg/kg, po after 3 hrs by tail-flick technique; outline: as §2
[13] = system: Rattus norvegicus; assay: Anti-inflammatory activity against Carrageenan-induced paw oedema rat model at 10 mg/kg after 2 hrs; outline: as §1
[14] = system: Mus musculus; assay: Analgesic activity in Wistar Albino mouse at 20 mg/kg, po after 30 mins by tail-flick technique; outline: as §2
[15] = system: Rattus norvegicus; assay: Anti-inflammatory activity against Carrageenan-induced paw oedema rat model at 20 mg/kg after 30 min; outline: as §1
[16] = system: Mus musculus; assay: Analgesic activity in Wistar Albino mouse at 10 mg/kg, po after 30 mins by tail-flick technique; outline: as §2

## O=C(O)Cc1ccccc1Nc1c(Cl)cccc1Cl [DICLOFENAC]
[1]
  Activity: 38%
[2]
  Activity: 55%
[3]
  Activity: 43%
[4]
  Activity: 62%
[5]
  Activity: 42%
[6]
  Activity: 32%
[7]
  Activity: 39%
[8]
  Activity: 52%
[9]
  Activity: 33%
[10]
  Activity: 45%
[11]
  Activity: 60%
[12]
  Activity: 33%
[13]
  Activity: 39%
[14]
  Activity: 46%
[15]
  Activity: 45%
[16]
  Activity: 37%

## O=C1Nc2ccccc2/C1=N\Nc1nc2ccccc2c(=O)n1-c1ccccc1
[1]
  Activity: 30%
[2]
  Activity: 51%
[3]
  Activity: 37%
[4]
  Activity: 55%
[5]
  Activity: 30%
[6]
  Activity: 27%
[7]
  Activity: 35%
[8]
  Activity: 36%
[9]
  Activity: 23%
[10]
  Activity: 40%
[11]
  Activity: 39%
[12]
  Activity: 30%
[13]
  Activity: 31%
[14]
  Activity: 47%
[15]
  Activity: 32%
[16]
  Activity: 36%

## COc1ccc(/C=N\Nc2nc3ccccc3c(=O)n2-c2ccccc2)cc1
[1]
  Activity: 30%
[2]
  Activity: 49%
[3]
  Activity: 42%
[4]
  Activity: 50%
[5]
  Activity: 30%
[6]
  Activity: 28%
[7]
  Activity: 29%
[8]
  Activity: 37%
[9]
  Activity: 24%
[10]
  Activity: 43%
[11]
  Activity: 37%
[12]
  Activity: 30%
[13]
  Activity: 32%
[14]
  Activity: 42%
[15]
  Activity: 33%
[16]
  Activity: 38%

## O=c1c2ccccc2nc(N/N=C\c2ccc(Cl)cc2)n1-c1ccccc1
[1]
  Activity: 28%
[2]
  Activity: 45%
[3]
  Activity: 34%
[4]
  Activity: 48%
[5]
  Activity: 25%
[6]
  Activity: 26%
[7]
  Activity: 35%
[8]
  Activity: 32%
[9]
  Activity: 23%
[10]
  Activity: 42%
[11]
  Activity: 37%
[12]
  Activity: 27%
[13]
  Activity: 30%
[14]
  Activity: 40%
[15]
  Activity: 29%
[16]
  Activity: 32%

## O=c1c2ccccc2nc(N/N=C\c2ccccc2)n1-c1ccccc1
[1]
  Activity: 32%
[2]
  Activity: 50%
[3]
  Activity: 38%
[4]
  Activity: 53%
[5]
  Activity: 26%
[6]
  Activity: 28%
[7]
  Activity: 31%
[8]
  Activity: 40%
[9]
  Activity: 29%
[10]
  Activity: 41%
[11]
  Activity: 43%
[12]
  Activity: 29%
[13]
  Activity: 35%
[14]
  Activity: 46%
[15]
  Activity: 36%
[16]
  Activity: 35%

## O=c1c2ccccc2nc(N/N=C\c2ccccc2Cl)n1-c1ccccc1
[1]
  Activity: 24%
[2]
  Activity: 39%
[3]
  Activity: 30%
[4]
  Activity: 42%
[5]
  Activity: 25%
[6]
  Activity: 21%
[7]
  Activity: 36%
[8]
  Activity: 32%
[9]
  Activity: 20%
[10]
  Activity: 37%
[11]
  Activity: 35%
[12]
  Activity: 25%
[13]
  Activity: 26%
[14]
  Activity: 37%
[15]
  Activity: 27%
[16]
  Activity: 29%

## O=c1c2ccccc2nc(N/N=C\c2ccccc2[N+](=O)[O-])n1-c1ccccc1
[1]
  Activity: 29%
[2]
  Activity: 46%
[3]
  Activity: 36%
[4]
  Activity: 49%
[5]
  Activity: 30%
[6]
  Activity: 27%
[7]
  Activity: 39%
[8]
  Activity: 33%
[9]
  Activity: 22%
[10]
  Activity: 39%
[11]
  Activity: 36%
[12]
  Activity: 30%
[13]
  Activity: 34%
[14]
  Activity: 42%
[15]
  Activity: 32%
[16]
  Activity: 35%

## O=c1c2ccccc2nc(N/N=C\c2ccc([N+](=O)[O-])cc2)n1-c1ccccc1
[1]
  Activity: 28%
[2]
  Activity: 45%
[3]
  Activity: 39%
[4]
  Activity: 47%
[5]
  Activity: 32%
[6]
  Activity: 25%
[7]
  Activity: 33%
[8]
  Activity: 35%
[9]
  Activity: 20%
[10]
  Activity: 39%
[11]
  Activity: 36%
[12]
  Activity: 27%
[13]
  Activity: 30%
[14]
  Activity: 38%
[15]
  Activity: 35%
[16]
  Activity: 34%

## C/C(=N\Nc1nc2ccccc2c(=O)n1-c1ccccc1)c1ccccc1
[1]
  Activity: 35%
[2]
  Activity: 53%
[3]
  Activity: 43%
[4]
  Activity: 57%
[5]
  Activity: 33%
[6]
  Activity: 31%
[7]
  Activity: 36%
[8]
  Activity: 42%
[9]
  Activity: 29%
[10]
  Activity: 43%
[11]
  Activity: 46%
[12]
  Activity: 29%
[13]
  Activity: 38%
[14]
  Activity: 50%
[15]
  Activity: 38%
[16]
  Activity: 38%

## CCC/C(C)=N/Nc1nc2ccccc2c(=O)n1-c1ccccc1
[1]
  Activity: 41%
[2]
  Activity: 62%
[3]
  Activity: 48%
[4]
  Activity: 62%
[5]
  Activity: 41%
[6]
  Activity: 35%
[7]
  Activity: 45%
[8]
  Activity: 58%
[9]
  Activity: 33%
[10]
  Activity: 50%
[11]
  Activity: 60%
[12]
  Activity: 33%
[13]
  Activity: 42%
[14]
  Activity: 56%
[15]
  Activity: 46%
[16]
  Activity: 43%

## Cc1ccc(/C=N\Nc2nc3ccccc3c(=O)n2-c2ccccc2)cc1
[1]
  Activity: 33%
[2]
  Activity: 47%
[3]
  Activity: 40%
[4]
  Activity: 50%
[5]
  Activity: 36%
[6]
  Activity: 28%
[7]
  Activity: 40%
[8]
  Activity: 38%
[9]
  Activity: 25%
[10]
  Activity: 40%
[11]
  Activity: 43%
[12]
  Activity: 33%
[13]
  Activity: 34%
[14]
  Activity: 43%
[15]
  Activity: 38%
[16]
  Activity: 37%

## Cc1ccccc1/C=N\Nc1nc2ccccc2c(=O)n1-c1ccccc1
[1]
  Activity: 32%
[2]
  Activity: 46%
[3]
  Activity: 39%
[4]
  Activity: 48%
[5]
  Activity: 30%
[6]
  Activity: 30%
[7]
  Activity: 39%
[8]
  Activity: 39%
[9]
  Activity: 28%
[10]
  Activity: 40%
[11]
  Activity: 42%
[12]
  Activity: 33%
[13]
  Activity: 33%
[14]
  Activity: 45%
[15]
  Activity: 36%
[16]
  Activity: 35%

## CC/C(C)=N/Nc1nc2ccccc2c(=O)n1-c1ccccc1
[1]
  Activity: 36%
[2]
  Activity: 59%
[3]
  Activity: 43%
[4]
  Activity: 61%
[5]
  Activity: 36%
[6]
  Activity: 32%
[7]
  Activity: 42%
[8]
  Activity: 45%
[9]
  Activity: 26%
[10]
  Activity: 50%
[11]
  Activity: 47%
[12]
  Activity: 31%
[13]
  Activity: 37%
[14]
  Activity: 55%
[15]
  Activity: 38%
[16]
  Activity: 41%

## CCC(CC)=NNc1nc2ccccc2c(=O)n1-c1ccccc1
[1]
  Activity: 35%
[2]
  Activity: 69%
[3]
  Activity: 55%
[4]
  Activity: 72%
[5]
  Activity: 36%
[6]
  Activity: 34%
[7]
  Activity: 49%
[8]
  Activity: 52%
[9]
  Activity: 32%
[10]
  Activity: 58%
[11]
  Activity: 56%
[12]
  Activity: 41%
[13]
  Activity: 39%
[14]
  Activity: 63%
[15]
  Activity: 43%
[16]
  Activity: 49%

## O=c1c2ccccc2nc(NN=C(c2ccccc2)c2ccccc2)n1-c1ccccc1
[1]
  Activity: 33%
[2]
  Activity: 41%
[3]
  Activity: 36%
[4]
  Activity: 46%
[5]
  Activity: 35%
[6]
  Activity: 27%
[7]
  Activity: 36%
[8]
  Activity: 39%
[9]
  Activity: 26%
[10]
  Activity: 41%
[11]
  Activity: 42%
[12]
  Activity: 29%
[13]
  Activity: 35%
[14]
  Activity: 39%
[15]
  Activity: 36%
[16]
  Activity: 33%

## O=c1c2ccccc2nc(NN=C2CCCCC2)n1-c1ccccc1
[1]
  Activity: 33%
[2]
  Activity: 51%
[3]
  Activity: 40%
[4]
  Activity: 53%
[5]
  Activity: 35%
[6]
  Activity: 29%
[7]
  Activity: 37%
[8]
  Activity: 42%
[9]
  Activity: 27%
[10]
  Activity: 46%
[11]
  Activity: 42%
[12]
  Activity: 25%
[13]
  Activity: 36%
[14]
  Activity: 50%
[15]
  Activity: 39%
[16]
  Activity: 33%
